The text below walks through data of ChEMBL document CHEMBL1155040, “Potency and selectivity of trifluoroacetylimino and pyrazinoylimino nicotinic insecticides and their fit at a unique binding site niche” (J Med Chem, 2008).

A word on the LC50: it is the concentration lethal to half of the exposed cells or organisms. Read a high LC50 as lower toxicity. As usually defined, the IC50 is the midpoint of a concentration-inhibition curve. A word on the inhibition: it is the drop in the measured response relative to a control, in per cent. One may read the LD50 as the dose expected to kill half of the subjects tested. As a reminder, the logP is a log measure of how a compound divides between an organic and an aqueous phase. High values mean higher lipophilicity, low ones lower lipophilicity.

Converted amounts (≈) assume the structure as drawn.

Sequence of Neuronal acetylcholine receptor subunit alpha-4 (P09482 whole entry, one chain of several): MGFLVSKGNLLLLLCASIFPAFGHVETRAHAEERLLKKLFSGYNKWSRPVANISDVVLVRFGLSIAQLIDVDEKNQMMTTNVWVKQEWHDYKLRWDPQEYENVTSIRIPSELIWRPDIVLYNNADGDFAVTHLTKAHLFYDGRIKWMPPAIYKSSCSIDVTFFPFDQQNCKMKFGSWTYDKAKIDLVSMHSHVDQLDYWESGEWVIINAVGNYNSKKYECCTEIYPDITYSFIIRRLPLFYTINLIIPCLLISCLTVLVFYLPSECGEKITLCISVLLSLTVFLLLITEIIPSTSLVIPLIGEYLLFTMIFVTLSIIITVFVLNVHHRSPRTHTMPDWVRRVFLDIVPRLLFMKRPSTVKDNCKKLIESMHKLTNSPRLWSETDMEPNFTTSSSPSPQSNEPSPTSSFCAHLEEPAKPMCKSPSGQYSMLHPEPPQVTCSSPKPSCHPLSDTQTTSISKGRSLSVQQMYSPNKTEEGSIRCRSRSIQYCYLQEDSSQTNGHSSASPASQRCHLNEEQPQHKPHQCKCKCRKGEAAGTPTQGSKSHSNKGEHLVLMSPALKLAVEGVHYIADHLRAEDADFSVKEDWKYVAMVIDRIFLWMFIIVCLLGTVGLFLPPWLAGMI

The first series has as its system Culex quinquefasciatus. Kind of series: Mosquito Larvicidal activity against premethrin-resistant fourth instar Culex quinquefasciatus Marin after 24 hrs. It counts as functional.
Conditions: not given
The method, boiled down: (§1)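 Larvicidal test on fourth-instar Culex quinquefasciatus, using the susceptible CQ1 colony and the permethrin-resistant Marin colony, with 24 h exposure.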
`CC1(C)C(C=C(Cl)Cl)C1C(=O)OCc1cccc(Oc2ccccc2)c1` (stereo unspecified) [PERMETHRIN]: the LC50 is 0.16 mg/L (≈ 0.409 µM).
The same measure, in the same setting: the value for `O=C(/N=c1\sccn1Cc1ccc(Cl)nc1)C(F)(F)F` was 0.024 mg/L (≈ 0.0746 µM).

Target in the next series: not listed separately
Put plainly: (§2) Displacement of [3H]IMI from nAChR in Drosophila brain.
Conditions: not given
The method, boiled down: (§3)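 IC50 (nM, ± SD) for displacing [³H]IMI binding to native nAChR from Drosophila brain.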
(In general: Displacement assays read how much labelled ligand stays bound in the presence of the test substance.)
The compound `O=C(/N=c1\sccn1Cc1ccc(Cl)nc1)c1ccncc1` yielded an IC50 of 0.01 µM.
Compound `O=C(/N=c1\sccn1Cc1ccc(Cl)nc1)c1ccccc1` had an IC50 of 0.121 µM.
Same read-out and setting: under `O=C(/N=c1\sccn1Cc1ccc(Cl)nc1)c1ccc(Cl)cc1` stands over 30 µM.
In turn, `O=C(/N=c1\sccn1Cc1ccc(Cl)nc1)c1cccnc1` yielded a half-inhibitory concentration (IC50) of 0.0048 µM.
The compound `O=C(/N=c1\[nH]ccn1Cc1ccc(Cl)nc1)C(F)(F)F` had an IC50 of 0.0077 µM.
`O=C(/N=c1\sccn1Cc1ccc(Cl)nc1)C(F)(F)F` came in with an IC50 of 0.0031 µM.
`O=C(/N=c1\sccn1Cc1ccc(Cl)nc1)c1ccccn1` showed an IC50 of 0.013 µM.
`O=[N+]([O-])/N=C1\NCCN1Cc1ccc(Cl)nc1` [IMIDACLOPRID] returned an IC50 of 0.0043 µM.
On the same count and under the same terms, under `O=C(/N=c1\sccn1Cc1ccc(Cl)nc1)c1cnccn1` stands 0.0015 µM; under `N#C/N=C1\SCCN1Cc1ccc(Cl)nc1` [THIACLOPRID], 0.0027 µM; under `O=C(/N=c1\sccn1Cc1ccc(Cl)nc1)c1ccc(Cl)nc1`, 0.041 µM.

The next series concerns Drosophila. The description is as §2. The following applies: concentration not given here. The method, boiled down:
as §3
Consider `O=C(/N=c1\sccn1Cc1ccc(Cl)nc1)c1ccc(Cl)cc1`, for which the inhibition amounted to 10%.

For another series, the system named is Mus musculus. Put plainly: Toxicity in Swiss Webster mouse at >36 mg/kg, ip. The conditions noted are these: in vivo. The series is classed as organism-based. The method, boiled down: (§4)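 Male albino Swiss-Webster mice (25-30 g) were dosed intraperitoneally. Results are LD50 in mg/kg, or percent lethality at the indicated dose, which was the maximum allowed by solubility in the vehicle.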
The compound `O=C(/N=c1\sccn1Cc1ccc(Cl)nc1)C(F)(F)F` showed an Activity of 0%.

A further series concerns the target Neuronal acetylcholine receptor subunit alpha-4 (Gallus gallus, UniProt P09482+P09484). Put plainly: Displacement of [3H]nicotine from chick alpha4beta2 nAChR.
Conditions: not given
The method, boiled down: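 Radioligand displacement used [³H]nicotine with chick α4β2 nAChR. Values are IC50 ± SD in nM.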
Compound `O=C(/N=c1\sccn1Cc1ccc(Cl)nc1)C(F)(F)F` had an IC50 of 0.5 µM.
Same read-out and setting: the value for `O=[N+]([O-])/N=C1\NCCN1Cc1ccc(Cl)nc1` [IMIDACLOPRID] was 2.6 µM; that for `O=C(/N=c1\sccn1Cc1ccc(Cl)nc1)c1cnccn1` was 0.9 µM; that for `N#C/N=C1\SCCN1Cc1ccc(Cl)nc1` [THIACLOPRID] was 0.86 µM.

The next series concerns Mus musculus. Put plainly: Toxicity in Swiss Webster mouse at >24 mg/kg, ip. The following applies: in vivo. It counts as organism-based. The essentials: as §4
The compound `O=C(/N=c1\sccn1Cc1ccc(Cl)nc1)c1cnccn1` came in with an Activity of 0%.

Target in the next series: not listed separately
Put plainly: Displacement of [3H]IMI from peach-potato aphid alpha2/rat beta2 nAChR hybrid recombinant receptor.
Conditions: not given
As to `O=C(/N=c1\sccn1Cc1ccc(Cl)nc1)C(F)(F)F`, the IC50 was 0.28 µM.
On the same count and under the same terms, the value for `O=[N+]([O-])/N=C1\NCCN1Cc1ccc(Cl)nc1` [IMIDACLOPRID] was 0.0036 µM.
The same measure, in the same setting: the value for `O=C(/N=c1\sccn1Cc1ccc(Cl)nc1)c1cnccn1` was 0.72 µM; that for `N#C/N=C1\SCCN1Cc1ccc(Cl)nc1` [THIACLOPRID] was 0.011 µM.

Test system in a further series: not listed separately
Kind of series: Toxicity in ip dosed Swiss Webster mouse. It counts as organism-based. The conditions noted are these: in vivo. The essentials: as §4
Turning to `O=C(/N=c1\sccn1Cc1ccc(Cl)nc1)C(F)(F)F`, the LD50 is over 36 mg/kg.
Same read-out and setting: the value for `O=[N+]([O-])/N=C1\NCCN1Cc1ccc(Cl)nc1` [IMIDACLOPRID] was 45 mg/kg; that for `O=C(/N=c1\sccn1Cc1ccc(Cl)nc1)c1cnccn1` was over 24 mg/kg.
Same read-out and setting: the value for `N#C/N=C1\SCCN1Cc1ccc(Cl)nc1` [THIACLOPRID] was 28 mg/kg.

Another series deals with Musca domestica. Kind of series: Insecticidal activity against intrathoracically dosed houseflies at >10 um/g. It counts as functional.
Conditions: not given
The essentials: (§5)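 Adult female houseflies were dosed by intrathoracic injection or topical application, either without or with topical pretreatment with the P450 inhibitor synergist O-propyl O-(2-propynyl)phenylphosphonate (100 µg/g) before the test chemical. Where no LD50 was obtained, percent mortality at the indicated dose is given.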
The compound `O=C(/N=c1\sccn1Cc1ccc(Cl)nc1)c1ccncc1` displayed an Activity of 0%.
As to `O=C(/N=c1\sccn1Cc1ccc(Cl)nc1)c1ccccc1`, the Activity is recorded as 0%.
Consider `O=C(/N=c1\sccn1Cc1ccc(Cl)nc1)c1ccc(Cl)cc1`, for which the Activity is on record as 0%.
On the same count and under the same terms, under `O=C(/N=c1\sccn1Cc1ccc(Cl)nc1)c1cccnc1` stands 0%; under `O=C(/N=c1\sccn1Cc1ccc(Cl)nc1)c1ccccn1`, 0%; under `O=[N+]([O-])/N=C1\NCCN1Cc1ccc(Cl)nc1` [IMIDACLOPRID], 0%.
Still for that read-out and setting: under `O=C(/N=c1\sccn1Cc1ccc(Cl)nc1)c1cnccn1` stands 0%.
In turn, `N#C/N=C1\SCCN1Cc1ccc(Cl)nc1` [THIACLOPRID] came in with an Activity of 19%.
Regarding `O=C(/N=c1\sccn1Cc1ccc(Cl)nc1)c1ccc(Cl)nc1`, the Activity was found to be 0%.

The subject of a further series is Musca domestica. Kind of series: Insecticidal activity against houseflies. It counts as functional.
Conditions: not given
The essentials: as §5
`CNC(=O)Oc1ccccc1OC(C)C` [PROPOXUR]: the LD50 stood at 23 mg/kg.
On to `ClC1=C(Cl)[C@]2(Cl)[C@@H]3[C@@H]4C[C@@H]([C@H]5O[C@@H]45)[C@@H]3[C@@]1(Cl)C2(Cl)Cl` [DIELDRIN], for which the LD50 was 0.75 mg/kg.
Compound `CCOP(=S)(OCC)Oc1nc(Cl)c(Cl)cc1Cl` [CHLORPYRIFOS] showed an LD50 of 2.1 mg/kg.
`O=C(/N=c1\sccn1Cc1ccc(Cl)nc1)c1ccncc1`: the LD50 is over 10 mg/kg.
`O=C(/N=c1\sccn1Cc1ccc(Cl)nc1)c1ccccc1` gave an LD50 of over 10 mg/kg.
On the same count and under the same terms, the value for `O=C(/N=c1\sccn1Cc1ccc(Cl)nc1)c1ccc(Cl)cc1` was over 10 mg/kg; that for `CCOP(=S)(OCC)Oc1ccc([N+](=O)[O-])cc1` [PARATHION] was 1.3 mg/kg; that for `O=C(/N=c1\sccn1Cc1ccc(Cl)nc1)c1cccnc1` was over 10 mg/kg.
Same read-out and setting: the value for `O=C(/N=c1\[nH]ccn1Cc1ccc(Cl)nc1)C(F)(F)F` was over 10 mg/kg; that for `O=C(/N=c1\sccn1Cc1ccc(Cl)nc1)C(F)(F)F` was 0.75 mg/kg; that for `Clc1ccc(C(c2ccc(Cl)cc2)C(Cl)(Cl)Cl)cc1` [CHLOROPHENOTHANE] was 14 mg/kg.
Still for that read-out and setting: under `O=C(/N=c1\sccn1Cc1ccc(Cl)nc1)c1ccccn1` stands over 10 mg/kg.
`O=[N+]([O-])/N=C1\NCCN1Cc1ccc(Cl)nc1` [IMIDACLOPRID] came in with an LD50 of over 10 mg/kg.
Still for that read-out and setting: the value for `O=C(/N=c1\sccn1Cc1ccc(Cl)nc1)c1cnccn1` was over 10 mg/kg.
As for `N#C/N=C1\SCCN1Cc1ccc(Cl)nc1` [THIACLOPRID], the LD50 was over 10 mg/kg.
The compound `O=C(/N=c1\sccn1Cc1ccc(Cl)nc1)c1ccc(Cl)nc1` showed an LD50 of over 10 mg/kg.

For a further series, the system named is Culex quinquefasciatus. Put plainly: Mosquito Larvicidal activity against premethrin-susceptible fourth instar Culex quinquefasciatus CQ1 after 24 hrs. The series is classed as functional. The conditions noted are these: CQ1, 24 h. The essentials: as §1
As to `CC1(C)C(C=C(Cl)Cl)C1C(=O)OCc1cccc(Oc2ccccc2)c1` (stereo unspecified) [PERMETHRIN], the LC50 worked out at 0.005 mg/L (≈ 0.0128 µM).
As for `O=C(/N=c1\sccn1Cc1ccc(Cl)nc1)C(F)(F)F`, the LC50 is 0.012 mg/L (≈ 0.0373 µM).

Test system in a further series: not listed separately
Put plainly: Lipophilicity, log P of the compound. The series is classed as physicochemical. The conditions noted are these: octanol/water.
In turn, `N#C/N=C1\SCCN1Cc1ccc(Cl)nc1` [THIACLOPRID] registered a logP of 1.26.
